Bioassay records deposited in PubChem BioAssay by The Scripps Research Institute Molecular Screening Center.
m5-HT2A agonist – mouse Htr2a agonists via beta-arrestin recruitment, primary screen, cell-based, luminescence. CHO-K1 mHTR2A beta-arrestin complementation; percent of 30 µM serotonin response. 360,000 compounds, 0.66% hits. AID 624169, 2012. activation, % at 7.6 µM;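 active means activation above a run cutoff, the mean activation of all tested compounds plus 3 SD, cut at about 14% in these data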;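 further: 0% = plate median of compound wells and 100% = 30 µM serotonin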
TAAR1 antagonist – human TAAR1 antagonists, primary screen, Fluo-8 calcium fluorescence, CHO RD-HGA16 cells; 360,000 compounds, 1.5% hits; antagonist; inhibition, % at 3 µM; AID 624466, 2012;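 active means inhibition above a per-plate cutoff, the mean inhibition of test compounds on that plate plus 3 SD, cut at about 49% in these data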;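 further: 0% = DMSO plus EC80 beta-PEA response and 100% = DMSO alone without agonist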
Target sequence (Q96RJ0 whole entry, looked up): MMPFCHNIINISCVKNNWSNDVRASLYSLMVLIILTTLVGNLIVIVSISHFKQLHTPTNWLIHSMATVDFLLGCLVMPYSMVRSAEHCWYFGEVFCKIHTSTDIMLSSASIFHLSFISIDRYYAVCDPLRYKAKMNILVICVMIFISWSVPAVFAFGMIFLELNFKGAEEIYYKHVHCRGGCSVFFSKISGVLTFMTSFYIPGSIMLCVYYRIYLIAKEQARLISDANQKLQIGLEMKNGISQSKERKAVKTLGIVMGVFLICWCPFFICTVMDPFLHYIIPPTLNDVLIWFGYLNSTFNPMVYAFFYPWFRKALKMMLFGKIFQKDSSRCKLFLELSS
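Assay system: RD-HGA16 CHO cells with stable hTAAR1 and Gα16 / Reagent: EC80 β-phenethylamine stimulus / Doses: 3 µM, single point / Timing: dye loading 75 min at 37 °C, then 30 min room temperature / Measured by: Fluo-8 intracellular calcium dye fluorescence, real-time kinetic reads / Controls: vehicle wells and EC80 agonist wells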
M1 antag – human M1 muscarinic receptor antagonists, primary screen, CHO-K1 cells, Fluo-8 calcium fluorescence, 1536-well. Muscarinic acetylcholine receptor M1 (Homo sapiens), P11229. CHO-K1 hM1, ACh EC80 antagonist. inhibition, % at 3 µM. 360,000 compounds, 1.3% hits. AID 588852, 2011;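 active means percent inhibition above its own plate's cutoff, namely the mean of that plate's compound wells plus 3 SD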;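 further: peak over basal fluorescence ratio during 140 s after agonist addition; 0% = ACh EC80 plus DMSO and 100% = DMSO alone without agonist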
TAAR1 agonist – human TAAR1 agonists, primary screen, Fluo-8 calcium fluorescence, CHO RD-HGA16 cells | vehicle wells 0%, saturating PEA agonist 100% | Trace amine-associated receptor 1 (Homo sapiens), Q96RJ0 | activation, % at 3 µM | 360,000 compounds, 0.99% hits;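 active means activation above the mean activation of all test compounds in the run plus 3 SD, cut at about 38% in these data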
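Assay system: CHO-derived RD-HGA16 cells with stable Gα16 and human TAAR1; timing: 17-24 h seeding, 75 min 37 °C dye, 30 min RT; read-out: % activation from peak over basal fluorescence ratio, DMSO-to-PEA scaled; measured by: kinetic Fluo-8 calcium fluorescence; benchmarks: low control DMSO, high control PEA (EC100); doses: 3 µM single concentration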
CHRM1 PAM – human M1 muscarinic receptor positive allosteric modulators, primary screen, CHO-K1 cells, Fluo-8 calcium fluorescence, 1536-well. Muscarinic acetylcholine receptor M1 (Homo sapiens), P11229. CHO-K1 hM1, ACh EC20; 0% = ACh EC20, 100% = maximal ACh. activation, % at 3 µM. 360,000 compounds, 0.088% hits; in the data active means activation above about 19%, passing the limit was not always enough
CHRM1 agonist – human M1 muscarinic receptor agonists, primary screen, Fluo-8 calcium fluorescence, CHO-K1 cells, HTS; activation, % at 3 µM; CHO-K1 hM1, agonist mode; 0% DMSO, 100% acetylcholine EC100; 360,000 compounds, 0.33% hits; Muscarinic acetylcholine receptor M1 (Homo sapiens), P11229;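 active means activation above the run's mean compound activation plus 3 SD, cut at about 16% in these data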;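 further: peak over basal fluorescence ratio within a 140 s kinetic read after compound addition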
TAAR1 ag confirm – human TAAR1 agonists, retest of hits, confirmation, Fluo-8 calcium fluorescence, CHO RD-HGA16 cells; shares compounds with TAAR1 agonist; scaled: DMSO 0%, maximal phenethylamine 100%; activation, % at 3 µM; 2,400 compounds, 82% hits; AID 651783, 2012;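 active means activation above a cutoff set at the run's mean compound activation plus 3 SD, cut at about 39% in these data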
Ga16 ag counter – nonselective calcium mobilization agonists, CHO-Ga16 cells, counter-screen for hTAAR1 agonist project, cell-based, fluorescence, CHO-Ga16 parental line | AID 651787, 2012 | activation, % at 3 µM | Fluo-8 calcium fluorescence; normalized to maximal ATP response, DMSO zero | shares compounds with TAAR1 agonist | 2,400 compounds, 50% hits;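 active means activation above the run cutoff, the mean activation over all tested wells plus 3 SD, cut at about 12% in these data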;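 further: 0% = DMSO wells and 100% = maximal ATP response on the peak over basal ratio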
TAAR1 desensitize – TAAR1 desensitization by agonist hits, confirmation, counter-screen for TAAR1 agonist project, cell-based, fluorescence, tachyphylaxis; shares compounds with TAAR1 agonist; AID 651951, 2012; inhibition, % at 3 µM; 2,400 compounds, 46% hits; CHO RD-HGA16 hTAAR1, Fluo-8 calcium, beta-PEA response inhibition;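 active means inhibition above the run cutoff, the mean inhibition of all test compounds plus 3 SD, cut at about 49% in these data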;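 further: beta-PEA stimulus applied at its EC80; loss of beta-PEA calcium signal after compound pretreatment read as receptor desensitization; 0% = DMSO with beta-PEA at EC80 and 100% = DMSO alone without agonist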
Ga16 antag count – inhibition of ATP-evoked calcium response in CHO-Ga16 cells, counter-screen for TAAR1 agonist project, cell-based, fluorescence. shares compounds with TAAR1 agonist. CHO-Ga16 ATP-induced calcium, Fluo-8 fluorescence. inhibition, % at 3 µM. 2,400 compounds, 39% hits;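 active means inhibition above the plate's mean compound inhibition plus 3 SD, computed per plate, cut at about 22% in these data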;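 further: 0% = EC80 ATP with DMSO and 100% = DMSO wells without ATP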
* = called active by the depositor; nt = no result given. An excerpt weighted towards active compounds, which were near 3.9% of everything screened.

SMILES | m5-HT2A agonist | TAAR1 antagonist | M1 antag | TAAR1 agonist | CHRM1 PAM | CHRM1 agonist | TAAR1 ag confirm | Ga16 ag counter | TAAR1 desensitize | Ga16 antag count
COc1cccc(Nc2nc(C(N)c3ccccc3)cs2)n1 (configuration not stated) | 3 | 25 | -10 | 68* | 12 | 6 | 66* | 12* | 41 | 20
CC1(c2ccc(OC(F)F)cc2)NC(=O)N(CC(=O)Nc2cccnc2Cl)C1=O (configuration not stated) | 2 | 73* | 19 | 129* | -8 | 44* | 131* | 86* | 78* | 40*
Cc1ccc(-n2ncc3c2CC(C)(C)CC3NC(=O)C2CCOCC2)cc1 (configuration not stated) | -5 | -22 | -4 | -1 | 5 | -1 | nt | nt | nt | nt
CCOc1ccc(N2C(=O)CC(N(Cc3ccco3)C(=O)CCC(=O)O)C2=O)cc1 (configuration not stated) | 0 | 3 | -5 | -1 | 7 | -2 | nt | nt | nt | nt
Cc1nn(C(=O)CCC(=O)NCCc2ccccc2)c2ccccc12 | -3 | nt | -8 | nt | 6 | -5 | nt | 5 | nt | 8
Cc1ccc(NC(=O)c2sc(N)nc2-c2ccc([N+](=O)[O-])cc2)c(C)c1 | 0 | -17 | 1 | -1 | 3 | 0 | nt | nt | nt | nt
CCC1CCc2sc(C(=O)NCC(c3ccc(OC)cc3)N3CCCC3)cc2C1 (configuration not stated) | -17 | -22 | 18 | 46* | -14 | -8 | 42* | 5 | 20 | 16
Cc1cccc(CS(=O)(=O)Cc2ccc(C(=O)NCCc3ccccc3)o2)c1 | -4 | 25 | 5 | 48* | 3 | -2 | 31 | 4 | 8 | 16
COc1ccccc1NC(=O)CSc1nnc(-c2ccc(C)cc2)o1 | 3 | 0 | -1 | 3 | 0 | -4 | nt | nt | nt | nt
C[C@@H]1CCCCCCCCC(=O)OCCN(C(=O)OC(C)(C)C)[C@H](C)CCCCCCCCC(=O)OCCN1C(=O)OC(C)(C)C | 4 | -9 | 2 | 5 | 2 | -3 | nt | nt | nt | nt
Nc1nc(-c2ccccc2)c(-c2ccccc2)n1N | -1 | -1 | -1 | 4 | 7 | -1 | nt | nt | nt | nt
Cc1ccc(N2C(=O)C(CN3CCCCC3)C2c2ccccc2)cc1 (configuration not stated) | -2 | 9 | 1 | 2 | -4 | -5 | nt | nt | nt | nt
Cc1ccccc1Nc1nc(NCc2ccco2)c2ccccc2n1 | -12 | -41 | 8 | 24 | -4 | -7 | nt | nt | nt | nt
COc1ccc(C2(C)NC(=O)N(CC(=O)Nc3cccnc3Cl)C2=O)cc1 (configuration not stated) | -5 | -8 | -7 | 17 | 8 | 10 | nt | nt | nt | nt
COc1cc(OC)c(OC)cc1CN(C)CC1CCCN(CCc2ccccc2F)C1 (configuration not stated) | -7 | 0 | -14 | -1 | 1 | -9 | nt | nt | nt | nt
COCCCn1c(O)c(/C=C2\N=C(C#N)C(=Nc3ccc(C)cc3)O2)sc1=S | -1 | 74* | -8 | 52* | 12 | -1 | 20 | 15* | 10 | 25*
NC(=O)C1CCN(C(=O)Cc2ccsc2)CC1 | 6 | -14 | -21 | 2 | 12 | 0 | nt | nt | nt | nt
Cc1ccnc(N/C=C(\C#N)c2nc(-c3cccc(Br)c3)cs2)c1 | -5 | 68* | 43* | 124* | -23 | 161* | 77* | 86* | 68* | 63*
COc1ccccc1C(=O)Nc1ccnn1C1CCN(CCCC2CCCC2)CC1 | -7 | -24 | 12 | 5 | -11 | -5 | nt | nt | nt | nt
O=C(COC(=O)c1cc2ccccc2cc1O)Nc1cccnc1Cl | 2 | 31 | -5 | 48* | -9 | -5 | 21 | 11 | 28 | 18
CC1CCCCN1CC(=O)Nc1ccc2c(c1)OC(F)(F)O2 (configuration not stated) | -1 | -4 | 19 | 13 | -22 | -9 | nt | nt | nt | nt
Cc1c(C=NNc2ccccc2)[nH]c(=O)[nH]c1=O | 3 | 2 | -10 | 58* | 5 | -4 | 72* | 3 | 36 | 11
CCN(CC)c1ccc(/C=C(\C#N)C(=O)c2ccc(Br)cc2)cc1 | -1 | 91* | 85* | 215* | -21 | 178* | 315* | 325* | 105* | 103*
Cc1cc(=O)[nH]c(SCC(=O)N2CCc3ccccc3C2)n1 | 0 | 56* | 4 | 77* | -1 | -4 | 77* | 5 | 20 | 12
COc1cc(C(=O)NNC(=S)NC(=O)c2ccccc2C)cc(OC)c1OC | -6 | -4 | -2 | 63* | 0 | 14 | 33 | 44* | 6 | 11
CCCCNC(=O)c1cccc2c(=O)c(C)c(-c3ccccc3)oc12 | 0 | 26 | 7 | 32 | -3 | -8 | nt | nt | nt | nt
Cn1c(=O)c2c(nc(N3CCc4ccccc4C3)n2Cc2ccc(Br)cc2)n(C)c1=O | 1 | -16 | -26 | 55* | 6 | 1 | 61* | 7 | 3 | 2
O=C1NC2=C(C(=O)OC2)C(c2ccc(OC(F)(F)F)cc2)N1 (configuration not stated) | -1 | -9 | -1 | 3 | 2 | -1 | nt | nt | nt | nt
COc1ccc(Br)c(Cn2c(C)c(C(=O)NCc3ccc(F)cc3)sc2=O)c1 | -2 | 39 | 12 | 2 | -18 | -9 | nt | nt | nt | nt
COc1cc(COc2ccc(-c3nnco3)cc2)ccc1OC(F)F | -6 | 20 | -9 | 48* | 2 | -2 | 2 | 2 | -1 | 6
